Measured values from ChEMBL document CHEMBL1165901, “Synthesis and biological evaluation of dialkylaminoalkylamino benzo[c][1,7] and [1,8]phenanthrolines as antiproliferative agents” (Eur J Med Chem, 2010).
Activity calls are given as the source filed them. No cut-off for these calls is given here.

Assays:
[1] = target: DNA topoisomerase 2-alpha (Homo sapiens) (UniProt P11388); assay: Inhibition of human recombinant topoisomerase 2-mediated relaxation of supercoiled […] by agarose gel electrophoresis
Summary of the method: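 Supercoiled pUC19 (350 ng) preincubated with compound at […], or etoposide at 20 or 50, before adding 10 units human topoisomerase II; 37 °C for 45 min in cleavage buffer. Stopped with SDS 0.25% plus proteinase K, 30 min at 50 °C. Run on 1% agarose containing ethidium bromide, 2 h at 120 V in TBE.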

L1210 = assay: Cytotoxicity against mouse L1210 cells; type: functional, cell-based
Summary of the method: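 Mouse leukemia L1210 cells grown in RPMI 1640 with 10% FCS, 2 mM glutamine, penicillin/streptomycin and 10 mM HEPES pH 7.4. Exposed 48 h to nine graded drug concentrations in triplicate. Read by microculture tetrazolium assay. IC50 is the concentration that halves absorbance relative to untreated cells; mean of 3.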

[2] = target: T1, DNA topoisomerase 1 (Homo sapiens) (UniProt P11387); assay: Inhibition of human recombinant topoisomerase 1-mediated relaxation of supercoiled pUC19 at 1 to 5 uM by agarose gel electrophoresis
T1 sequence (whole entry): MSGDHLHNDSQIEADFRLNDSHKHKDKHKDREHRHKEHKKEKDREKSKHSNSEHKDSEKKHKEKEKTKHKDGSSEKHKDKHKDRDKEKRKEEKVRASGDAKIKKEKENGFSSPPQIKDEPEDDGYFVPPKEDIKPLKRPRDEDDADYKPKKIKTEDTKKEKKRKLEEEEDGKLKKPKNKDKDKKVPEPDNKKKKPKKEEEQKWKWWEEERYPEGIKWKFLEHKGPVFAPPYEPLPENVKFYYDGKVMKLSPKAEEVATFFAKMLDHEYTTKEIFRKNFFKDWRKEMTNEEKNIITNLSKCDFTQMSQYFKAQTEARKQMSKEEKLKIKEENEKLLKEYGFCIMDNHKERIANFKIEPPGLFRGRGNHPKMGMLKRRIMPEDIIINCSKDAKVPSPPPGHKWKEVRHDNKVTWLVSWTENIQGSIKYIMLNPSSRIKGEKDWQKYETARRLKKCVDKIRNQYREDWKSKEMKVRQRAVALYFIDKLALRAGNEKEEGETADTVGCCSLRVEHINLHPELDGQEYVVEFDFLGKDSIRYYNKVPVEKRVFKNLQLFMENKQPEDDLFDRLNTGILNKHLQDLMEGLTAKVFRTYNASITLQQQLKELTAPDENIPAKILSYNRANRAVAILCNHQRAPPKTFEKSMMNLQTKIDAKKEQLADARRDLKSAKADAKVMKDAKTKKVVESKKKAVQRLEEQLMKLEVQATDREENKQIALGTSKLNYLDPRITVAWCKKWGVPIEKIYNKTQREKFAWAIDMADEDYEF

[3] = target: T1, DNA topoisomerase 1 (Homo sapiens); assay: Inhibition of human recombinant topoisomerase 1-mediated relaxation of supercoiled pUC19 by agarose gel electrophoresis
Calf thymus DNA [4] = assay: Binding affinity to calf thymus DNA assessed as decrease in absorbance at 20 uM by UV-visible spectrophotometry; type: nucleic-acid assay; settings: Bos taurus
Summary of the method: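 Compound at […], with or without CT-DNA at […], in 1 mL BPE buffer pH 7.1 in a 10 mm quartz cuvette. Spectra scanned 230–500 nm against a blank holding the same DNA concentration in the same buffer. Drug/DNA ratio 1; DMSO stocks diluted into buffer.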

Calf thymus DNA [5] = assay: Binding affinity to calf thymus DNA assessed as circular dichroism at 50 uM by J810 Jasco spectrophotometer; type: nucleic-acid assay; settings: Bos taurus
Summary of the method: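 CT-DNA deproteinized with SDS and dialyzed against 1 mM sodium cacodylate pH 7.0. Drug at […], with or without […] base pairs CT-DNA, in 1 mL 1 mM sodium cacodylate pH 7.0. CD spectra recorded 500–230 nm at 0.1 nm resolution.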

Calf thymus DNA [6] = assay: Binding affinity to calf thymus DNA assessed as change in melting temperature; type: nucleic-acid assay; settings: Bos taurus
Summary of the method: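 CT-DNA ([…] as printed) in 1 mL BPE buffer pH 7.1 (6 mM Na2HPO4, 2 mM NaH2PO4, 1 mM EDTA), alone or with drug at base pair/drug ratio 1. A260 recorded every min, 20–100 °C at 1 °C/min, Peltier-controlled. Tm taken as midpoint of hyperchromic double- to single-strand transition; ΔTm relative to DNA alone.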

Calf thymus DNA [7] = assay: Binding affinity to calf thymus DNA assessed as decrease in fluorescence intensity at 20 uM by fluorescence spectrophotometry; type: nucleic-acid assay; settings: Bos taurus
Summary of the method: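 Fluorescent compound at […] in 1 mL BPE buffer pH 7.1, with or without […] CT-DNA, in a 10 mm quartz cuvette. Excitation at 268, 275 or 285 nm depending on compound; emission spectra scanned.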

Sequence of DNA topoisomerase 2-alpha (Homo sapiens) (P11388 whole entry): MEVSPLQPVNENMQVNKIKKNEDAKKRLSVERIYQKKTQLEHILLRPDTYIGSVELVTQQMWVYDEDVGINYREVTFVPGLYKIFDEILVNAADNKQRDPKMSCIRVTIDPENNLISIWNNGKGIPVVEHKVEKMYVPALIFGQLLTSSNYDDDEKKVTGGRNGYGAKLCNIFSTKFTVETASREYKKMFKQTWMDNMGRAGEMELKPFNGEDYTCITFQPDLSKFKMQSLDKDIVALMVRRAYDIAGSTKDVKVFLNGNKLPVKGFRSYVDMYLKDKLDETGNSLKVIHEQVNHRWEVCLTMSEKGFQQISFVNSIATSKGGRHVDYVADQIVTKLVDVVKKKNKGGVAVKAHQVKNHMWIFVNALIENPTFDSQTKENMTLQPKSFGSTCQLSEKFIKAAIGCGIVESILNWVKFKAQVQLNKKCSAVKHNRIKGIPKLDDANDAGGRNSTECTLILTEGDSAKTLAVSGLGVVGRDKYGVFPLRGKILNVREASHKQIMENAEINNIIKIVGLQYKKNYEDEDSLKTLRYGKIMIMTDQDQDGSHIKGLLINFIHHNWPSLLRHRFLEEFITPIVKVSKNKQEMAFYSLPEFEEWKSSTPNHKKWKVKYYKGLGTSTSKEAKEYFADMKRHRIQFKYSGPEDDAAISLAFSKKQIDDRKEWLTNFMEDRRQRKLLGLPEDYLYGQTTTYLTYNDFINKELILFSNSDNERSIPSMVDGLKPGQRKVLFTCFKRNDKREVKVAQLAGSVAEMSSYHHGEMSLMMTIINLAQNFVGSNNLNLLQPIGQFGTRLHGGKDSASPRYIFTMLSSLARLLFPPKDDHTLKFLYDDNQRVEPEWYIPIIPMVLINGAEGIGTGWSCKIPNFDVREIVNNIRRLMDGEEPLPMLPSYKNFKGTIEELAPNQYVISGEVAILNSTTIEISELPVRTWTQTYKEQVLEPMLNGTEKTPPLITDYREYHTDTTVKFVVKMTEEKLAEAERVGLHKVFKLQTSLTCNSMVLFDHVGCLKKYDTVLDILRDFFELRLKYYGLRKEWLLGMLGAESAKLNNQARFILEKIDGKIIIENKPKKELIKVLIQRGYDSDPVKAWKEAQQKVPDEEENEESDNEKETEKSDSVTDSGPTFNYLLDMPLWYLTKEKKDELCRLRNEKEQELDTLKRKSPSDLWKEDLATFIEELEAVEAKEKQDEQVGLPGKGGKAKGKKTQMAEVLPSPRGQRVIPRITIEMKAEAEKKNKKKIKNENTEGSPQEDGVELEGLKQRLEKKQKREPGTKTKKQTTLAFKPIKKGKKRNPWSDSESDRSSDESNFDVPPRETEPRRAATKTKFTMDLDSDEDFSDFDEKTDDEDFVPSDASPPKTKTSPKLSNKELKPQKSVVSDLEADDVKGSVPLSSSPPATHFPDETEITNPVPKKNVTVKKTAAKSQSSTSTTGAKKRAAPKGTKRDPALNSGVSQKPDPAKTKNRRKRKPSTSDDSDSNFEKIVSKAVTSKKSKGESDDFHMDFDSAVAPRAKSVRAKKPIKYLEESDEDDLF

Row | Activity [1] | Activity [2] | Activity [3] | Activity (Calf thymus DNA [4]) | Activity (Calf thymus DNA [5]) | ΔTm (Calf thymus DNA [6]) [°C] | Activity (Calf thymus DNA [7]) | inhibition [2] | Compound | IC50 (L1210) [nM]
1 | Active | inactive | Active | Active | Active | 14 | – | – | CN(C)CCCNc1nccc2c1ccc1c3cc4c(cc3cnc21)OCO4 | 290
2 | Active | – | – | Active | Active | – | Active | – | CN(C)CCCNc1ccc2c(ccc3c4cc5c(cc4cnc23)OCO5)n1 | 510
3 | Active | – | – | Active | – | – | – | – | COc1cc2cnc3c4ccnc(NCCCN(C)C)c4ccc3c2cc1OC | 1800
4 | Active | – | – | Active | – | – | Active | – | CCN(CC)CCCNc1ccc2c(ccc3c4cc(OC)c(OC)cc4cnc23)n1 | 1260
5 | Active | – | – | Active | Active | 11 | Active | – | CCN(CC)CCCNc1ccc2c(ccc3c4cc5c(cc4cnc23)OCO5)n1 | 830
6 | Active | – | – | Active | – | 9 | – | – | COc1cc2cnc3c4ccnc(NCCN(C)C)c4ccc3c2cc1OC | 3510
7 | Active | inactive | Active | Active | – | 5 | Active | – | CCN(CC)CCNc1ccc2c(ccc3c4cc5c(cc4cnc23)OCO5)n1 | 1740
8 | Active | – | – | – | – | – | – | – | CCN(CC)CCCNc1nccc2c1ccc1c3cc(OC)c(OC)cc3cnc21 | 3700
9 | Active | – | – | Active | – | 9 | – | – | CCN(CC)CCNc1nccc2c1ccc1c3cc(OC)c(OC)cc3cnc21 | 1770
10 | Active | – | – | Active | – | 0 | Active | – | COc1cc2cnc3c4ccc(NCCCN(C)C)nc4ccc3c2cc1OC | 2850
11 | Active | – | – | Active | – | 5 | Active | – | CCN(CC)CCNc1ccc2c(ccc3c4cc(OC)c(OC)cc4cnc23)n1 | 960

Further lines, the molecule ahead of its results:

Row | Compound | Activity [1] | Activity [2] | Activity [3] | Activity (Calf thymus DNA [4]) | Activity (Calf thymus DNA [5]) | ΔTm (Calf thymus DNA [6]) [°C] | Activity (Calf thymus DNA [7]) | inhibition [2] | IC50 (L1210) [nM]
12 | CN(C)CCNc1ccc2c(ccc3c4cc5c(cc4cnc23)OCO5)n1 | Active | inactive | Active | Active | – | 4 | Active | – | 320
13 | COc1cc2cnc3c4ccc(NCCN(C)C)nc4ccc3c2cc1OC | Active | – | Active | Active | – | 12 | Active | inactive | 1730
14 | c1cnc2ccc3c4cc5c(cc4cnc3c2c1)OCO5 | – | – | – | – | – | – | – | – | 8800
15 | COc1cc2c(ccc3c4cc(OC)c(OC)cc4c[n+](C)c23)cc1O [FAGARONINE] | – | – | – | – | – | – | – | – | 6600
16 | c1cc2c(ccc3c4cc5c(cc4cnc23)OCO5)cn1 | – | – | – | – | – | – | – | – | 4400
17 | CN(C)CCNc1nccc2c1ccc1c3cc4c(cc3cnc21)OCO4 | Active | inactive | Active | Active | – | 7 | – | – | –
18 | COc1cc2cnc3c4ccnc(Cl)c4ccc3c2cc1OC | – | – | – | – | – | – | – | – | 4300
19 | COc1cc2cnc3c4cccnc4ccc3c2cc1OC | – | – | – | – | – | – | – | – | 7100
20 | COc1cc2cnc3c4ccncc4ccc3c2cc1OC | – | – | – | – | – | – | – | – | 6600
